From the RNAGym collection of RNA variant scans (doi:10.1126/science.aae0568) come the findings set out here.

The labels stand for the following.
B1: tRNA (parent)
chain: GUUCCGUUGGCGUAAUGGUAACGCGUCUCCCUCCUAAGGAGAAGACUGCGGGUUCGAGUCCCGUACGGAACG

This sample holds only a part of the variants without activity.

The data set covers variants of B1. The experiment in a line: yeast fitness relative to wild type (ratio to wild type); higher = fitter; tRNA-Arg(CCU), competitive growth, 37 C, YPD. In short, it runs like this:
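Start and end populations of a pooled competition were compared by 100-nucleotide paired-end sequencing of gene amplicons. The Saccharomyces cerevisiae strains carried tRNA-Arg(CCU) gene variants at the native genomic locus, synthesised with a 3% per-site mutation rate at 69 sites, and competed in YPD at 37°C for 24 hours in six parallel replicates. Darwinian fitness relative to wild type was based on the change in genotype frequencies. Genotypes required ≥ 100 starting reads, and estimates < 0.5 were set to 0.5.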
GUUCCGUUGGCGUAAUGGUAACGCGUCUGCCUCCUAAGGAGAAGACUGCGGGUUGGAGUCCCGUACGGAGCG [C29G C55G A70G]: the yeast fitness is ≤ 0.5. For the variant GUUCCGUUGGCGUAAUGGUAACGCGUCUUCCUCCUAUGGAGAAGAUUGCGGGUUCGAGGCCCGUACGGAACG [C29U A37U C46U U59G], the yeast fitness is ≤ 0.5. The value for GUUCCGUUGGCGUAAUGGUAACGCGUCUGCCUCCUAAAGAGAAAAUUGCGGGUUCGAGUCCGGUACGGAACG [C29G G38A G44A C46U C62G] was ≤ 0.5; that for GUUCCGUUGGCGUAAUGGUAACGCGUCUGCCGCCUAAGGAGAAGACUGCGGGUUCGAGUCCCGUACGGAACG [C29G U32G] was ≤ 0.5; that for GUUCCGUUGGCGUAAUGGUAACGCGUCUGCCUCCUAAGGAGAAGACUGCGGGUUCGAGUCCCGUACAGAACG [C29G G67A] was 0.565. In the case of GUUCCGUUGGCGUAAUGGUAACGCGUCUGCCUCCUAAGGAGAAGACUGGCGGUUCGAGUCCGGUACGGUACG [C29G C49G G50C C62G A69U], the yeast fitness is 0.506.

With GUUCCGUUGGCGUAAUGGUAACGCGUCUGCCUCCUAAGGAGAAGACUGCGGGCGCGAGUCCCGUACGGAACG [C29G U53C U54G], the yeast fitness was 0.509. The value for GUUCCGUUGGCGUAAUGGUAACGCGUCUGCCUCCUAAAGAGAGGACUGCAGGUUCGAGUCCCGUACGGAACG [C29G G38A A43G G50A] was ≤ 0.5; that for GUUCCGUUGGCGUAAUGGUAACGCGUCUUCCUCCUCAGGAGAAGACUGCGGGUUCAAGUCCCGUACGGAACG [C29U A36C G56A] was ≤ 0.5. GUUCCGUUGGCGUAAUGGUAACGCGUCUGCCUCCUAAAGAGAAGACUGCGGGUUCGAGUCCCGUACGGAACG [C29G G38A]: the yeast fitness was found to be 0.614.

As to GUUCCGUUGGCGUAAUGGUAACGCGUCUGCCUCCUAAGGAGAAGACUGCGGGUUGGGGUCCCGUACGGGACG [C29G C55G A57G A69G], the yeast fitness was determined as 0.606. Consider GUUCCGUUGGCGUAAUGGUAACGCGUCUGCCUCCGAAGGAGAAGACUGCGGGUUCGAGUUCCGUACGGAACG [C29G U35G C60U], for which the yeast fitness is ≤ 0.5. With GUUCCGUUGGCGUAAUGGUAACGCGUCUGCCUCCUAAGGAGAAGAAUGCGGGUUCGGGCCCCGUACGGAACG [C29G C46A A57G U59C], the yeast fitness is ≤ 0.5. The value for GUUCCGUUGGCGUAAUGGUAACGCGUCUGCCUCCUAACGAGAAAACUGCGGGUUCGAGUCCCGUACGGAACG [C29G G38C G44A] was 0.668; that for GUUCCGUUGGCGUAAUGGUAACGCGUCUGCCUCCUAAGGAGAAGACCGCGGGUUCGAGUCCCGUACGGAACG [C29G U47C] was 0.75. Consider GUUCCGUUGGCGUAAUGGUAACGCGUCUGCCUCCAAAGGAGAAGACUCCGGGUUCGAGUCCCGUACGGAACG [C29G U35A G48C], for which the yeast fitness is ≤ 0.5. GUUCCGUUGGCGUAAUGGUAACGCGUCUGCCACCUAAGGAGAAGACCGCGGGUUCGAGUCCAGUACGGAACG [C29G U32A U47C C62A]: the yeast fitness was ≤ 0.5. Take GUUCCGUUGGCGUAAUGGUAACGCGUCUUCCUCCUUAGGAGAAGACUGUGGGUUCGAGUCCCGUACGGAACG [C29U A36U C49U]: the yeast fitness is ≤ 0.5. On to GUUCCGUUGGCGUAAUGGUAACGCGUCUGCCUCCUAAGGAGAAGACUGCGGGUUCGAGUCCCGUACGUAACG [C29G G68U], for which the yeast fitness came out at 0.68. The value for GUUCCGUUGGCGUAAUGGUAACGCGUCUGCCUCCUAAGGAGAAGACUGCGGGUUUGAGUCCUGUACGGAACG [C29G C55U C62U] was 0.567.

For GUUCCGUUGGCGUAAUGGUAACGCGUCUGCCUCCUAAGGAGAAGACUGCGGGUCCGAGUCCCGUACGGAACG [C29G U54C], the yeast fitness was found to be 0.664. Turning to GUUCCGUUGGCGUAAUGGUAACGCGUCUGCCUCUUAAGGAGAAGACUGCGGGUUCGAGUCCCGUACGGAACG [C29G C34U], the yeast fitness was determined as 0.561. As for GUUCCGUUGGCGUAAUGGUAACGCGUCUGCCUCCUAAGGAGAACACUGGGGGUUCGCGUCCCGUACGGAACG [C29G G44C C49G A57C], the yeast fitness turned out to be 0.598.

In the case of GUUCCGUUGGCGUAAUGGUAACGCGUCUGCCUCCUAAGGAGAAGAAUGCGGGUUCGAGUCCCGUACGGAACG [C29G C46A], the yeast fitness was 0.661.

Turning to GUUCCGUUGGCGUAAUGGUAACGCGUCUGCCCCCUAAGGUGAAGACUGCGGGUUCGAGUCUCGUAUGGAACG [C29G U32C A40U C61U C66U], the yeast fitness was ≤ 0.5. With GUUCCGUUGGCGUAAUGGUAACGCGUCUGCCUCCUAAGGAGAAGACUGAGGGUUCGAGUCCCGUACCGAACG [C29G C49A G67C], the yeast fitness is ≤ 0.5.

For the variant GUUCCGUUGGCGUAAUGGUAACGCGUCUGCCUCCUAAGGAGAAGACUGCGGGUGCGAGACCCGUACGGAACG [C29G U54G U59A], the yeast fitness was ≤ 0.5. With GUUCCGUUGGCGUAAUGGUAACGCGUCUGCCUCCUAAGGAGAAAACUGCGGGUUCCAGUCCAGUACCGAACG [C29G G44A G56C C62A G67C], the yeast fitness is ≤ 0.5. On to GUUCCGUUGGCGUAAUGGUAACGCGUCUGCCUCUUAAGGAGAAGACUGCGGGUUCGAGUCCUGUACGGAACG [C29G C34U C62U], for which the yeast fitness is ≤ 0.5. For the variant GUUCCGUUGGCGUAAUGGUAACGCGUCUGCCUCCUAAGGAGAAGACUGCCGGUUCGAGUCCCGUUCGGAACG [C29G G50C A65U], the yeast fitness is ≤ 0.5.

As to GUUCCGUUGGCGUAAUGGUAACGCGUCUUCCUCCUACGGAAAAGACUGCGGGUUCGAGUCCCGUACGGACCG [C29U A37C G41A A70C], the yeast fitness was ≤ 0.5.

For the variant GUUCCGUUGGCGUAAUGGUAACGCGUCUGCCUCCUAAGGAGAAGACUGCGGGUUCGAGUCACGUACGGAACG [C29G C61A], the yeast fitness was ≤ 0.5. Take GUUCCGUUGGCGUAAUGGUAACGCGUCUGCCUCCUAAAGAGAAGACUGCGGGAUCGAGUCCCGAACGGAACG [C29G G38A U53A U64A]: the yeast fitness is ≤ 0.5.

Turning to GUUCCGUUGGCGUAAUGGUAACGCGUCUGCCCCCUAAGGAGAAGACUGCGAGUUCGAGUCCCGUACGGAACG [C29G U32C G51A], the yeast fitness is 0.723.

Regarding GUUCCGUUGGCGUAAUGGUAACGCGUCUGCCUCCUAAGGAGAAGACUGCGGGUUCGAGUCCCAUACGGAACG [C29G G63A], the yeast fitness amounted to 0.646. Take GUUCCGUUGGCGUAAUGGUAACGCGUCUGCCUCAUAGGGAGAAGACUGCGGGUUCGAGUCCCGUACGGAACG [C29G C34A A37G]: the yeast fitness is ≤ 0.5. As for GUUCCGUUGGCGUAAUGGUAACGCGUCUGCCUCCUAAGGAGAAGACUCCGGGUUCGAGACCCGUACGGAACG [C29G G48C U59A], the yeast fitness was ≤ 0.5. Take GUUCCGUUGGCGUAAUGGUAACGCGUCUGCCUCCCAAGGAGAAGACUGCGGGUUGGGGUCCCGUACGGAACG [C29G U35C C55G A57G]: the yeast fitness is ≤ 0.5.
